# ERAP1 inh: blocks human ERAP1 aminopeptidase activity | inhibition, % at 10.7 µM | recombinant ERAP1, Leu-AMC fluorescence, 60 min | actives 0.15% (n = 340,000);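 active = mean replicate inhibition of at least 30%, or all replicates individually reaching that 30% level; inactive = mean below 30% and not every replicate reaching it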;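 also: 0% = neutral control wells and 100% = L-leucinethiol positive control wells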
# Rtt109 Vps75: C. albicans Rtt109 histone acetyltransferase inhibition. actives 0.16% (n = 330,000). Q5AAJ8. purified Rtt109/Vps75, ThioGlo CoA-SH fluorescence, 4 h. inhibition, % at 34.9 µM;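 active = inhibition of at least 50% in every replicate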
# miR122 inh: miR-122 inhibition in Huh7 cells; Huh7 miR-122 Renilla luciferase sensor, 48 h; neutral wells = 0, positive control = 100; activation (reporter increase), % at 12.5 µM; actives 0.3% (n = 340,000);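 active = mean replicate activation score at least 90 and every replicate individually at or above 90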;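 also: higher luciferase means less miR-122 activity so hits act as miR-122 inhibitors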
# S100A4 inh HTS: inhibitors of human S100A4 binding to myosin IIA peptide; S100A4/TAMRA-MyoIIA peptide fluorescence polarization; inhibition, % at 10.7 µM; actives 0.14% (n = 360,000); AID 652163;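 active = mean inhibition of at least 70% across replicates, with every replicate also reaching that level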
#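 Material: human S100A4 monomer with TAMRA-labelled myosin IIA peptide; buffer or medium: HEPES pH 7.2 with CaCl2, KCl, NaCl, DTT, Triton; compound dosing: one concentration per compound; schedule: 5 min incubation before reading; benchmarks: neutral control DMSO, positive control TFP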
# MLL AF4-AF9 inh: blocks AF4 peptide binding to human AF9. AlphaScreen, biotin-AF4 peptide binding to FLAG-AF9. inhibition, % at 10 µM. actives 0.47% (n = 350,000);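 active = every replicate reaching a set inhibition limit, whatever the replicate mean, cut at about 25% in these data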;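 also: 0% = plate neutral control median and 100% = total signal loss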
# Target sequence (P42568 whole entry, looked up): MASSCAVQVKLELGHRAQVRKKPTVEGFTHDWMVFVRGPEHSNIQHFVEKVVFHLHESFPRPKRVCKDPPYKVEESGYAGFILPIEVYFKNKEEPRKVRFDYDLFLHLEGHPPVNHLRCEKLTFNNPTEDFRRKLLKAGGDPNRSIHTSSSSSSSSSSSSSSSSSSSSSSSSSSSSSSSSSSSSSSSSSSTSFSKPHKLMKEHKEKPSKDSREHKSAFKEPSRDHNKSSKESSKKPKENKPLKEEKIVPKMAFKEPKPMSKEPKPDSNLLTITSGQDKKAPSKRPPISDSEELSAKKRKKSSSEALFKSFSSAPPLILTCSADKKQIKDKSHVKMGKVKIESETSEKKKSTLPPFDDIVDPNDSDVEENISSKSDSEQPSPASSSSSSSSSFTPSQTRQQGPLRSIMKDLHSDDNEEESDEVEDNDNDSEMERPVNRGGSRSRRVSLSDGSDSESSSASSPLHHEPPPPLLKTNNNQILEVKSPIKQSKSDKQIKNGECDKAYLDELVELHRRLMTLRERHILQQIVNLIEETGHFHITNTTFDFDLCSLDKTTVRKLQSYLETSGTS
# * marks the source's active call; other numbers are inactive results; x = no result shown; [ ] = remark or other dose. Sampled rows, rich in hits. Any-hit rate of the full collection: about 0.86%.
SMILES,ERAP1 inh,Rtt109 Vps75,miR122 inh,S100A4 inh HTS,MLL AF4-AF9 inh
CC(=O)N1CC2(C1)[C@H](c1ccccc1)[C@@H](CO)N2CC1CCOCC1,-2,x,x,6,-1
COc1ccc(CN(C)C[C@H]2OCCCC[C@H](C)Oc3ccc(NC(=O)CCCN(C)C)cc3C(=O)N([C@H](C)CO)C[C@H]2C)cc1,2,x,0[16.7 µM],-24,0
Cc1cc2cc(CNC(=O)Nc3cccc(Cl)c3)ccc2n1C,0,6,-9,78*,0
C[C@@H]1CCCCO[C@H](CN(C)C(=O)Nc2ccc(C(F)(F)F)cc2)[C@@H](C)CN([C@@H](C)CO)C(=O)c2cc(NS(=O)(=O)c3cn(C)cn3)ccc2O1,2,x,2[16.7 µM],-7,2
CC(=O)c1cccc(N=c2scc(-c3ccc(S(=O)(=O)N4CCOCC4)cc3)n2CCO)c1,-4,8,x,-2,17
CN(C)CCCNC(=O)[C@H]1[C@H](CO)[C@H]2Cn3c(ccc(C4=CCCCC4)c3=O)[C@@H]1N2Cc1cocn1,2,x,2[16.7 µM],-1,2
O=C(/C(=N/N=C/c1ccc(O)c(O)c1O)c1ccccc1)c1ccccc1,0,78*,-2,-15,23
O=C1COc2ccc(C(=O)c3ccccc3C(=O)NCc3ccco3)cc2N1,x,72*,-9,x,x
Cc1ccc(C)c(NC(=O)C2CC(O)CN2C(=O)Oc2ccccc2)c1 (stereo unspecified),39*,-4,-4,-20,-2
CCN1/C(=C/c2ccc3cc(C)cc(C)c3[n+]2CC)Sc2cc(C)ccc21,35*,82*,-1,16,28*
C[C@H]1CN([C@@H](C)CO)C(=O)c2cc(C#CCN(C)C)cnc2O[C@@H]1CN(C)Cc1cccc(F)c1,3,x,x,5,11
COc1ccc(NC(=O)Nc2ccc3c(c2)C(=O)N([C@@H](C)CO)C[C@H](C)[C@H](CN(C)Cc2ccc(C(F)(F)F)cc2)O3)cc1,-6,x,150*[16.7 µM],27,-5
Cc1ccccc1-n1sc2cc(F)ccc2c1=O,22,102*,-3,0,-12
CCCC(=O)Nc1ccc2c(c1)C(=O)N(C)C[C@@H](OC)[C@@H](C)CN(C(=O)C1CCCC1)[C@@H](C)CO2,-2,x,x,-8,2
C[C@@H]1CN([C@@H](C)CO)C(=O)c2cccc(NS(=O)(=O)c3cccs3)c2O[C@H]1CN(C)CC1CCCCC1,2,x,21[16.7 µM],9,0
CC=Cc1ccc2n(c1=O)C[C@H]1[C@H](CO)[C@@H](C(=O)NCCC)[C@@H]2N1C(=O)C1CCCC1 (mixture of isomers),2,x,1[16.7 µM],-2,-2
Cc1ccc(S(=O)(=O)N2CC[C@@H]3[C@@H](CO)Nc4ccc(-c5ccccc5F)cc4[C@@H]32)cc1,-3,x,154*[16.7 µM],25,2
O=C(c1cccnc1)N1CC(=O)N2[C@H](C1)[C@H](c1ccc(-c3ccc(F)cc3)cc1)[C@@H]2CO,-2,x,x,8,31*
CO[C@H]1CN(C)C(=O)c2cc(NC(C)=O)ccc2OC[C@H](C)N(Cc2ccccc2C(=O)O)C[C@@H]1C,0,x,-4[16.7 µM],6,-3
COc1ccc2sc(C)[n+](C)c2c1,11,-3,6,-5,-6
C[C@@H]1CN([C@H](C)CO)C(=O)c2cccc(N(C)C)c2O[C@H]1CN(C)S(=O)(=O)c1ccc(F)cc1,0,x,-9[16.7 µM],-3,-2
C[C@@H]1CCCCO[C@@H](CN(C)Cc2ccc(C(F)(F)F)cc2)[C@@H](C)CN([C@@H](C)CO)C(=O)c2cc(N(C)C)ccc2O1,-1,x,-11[16.7 µM],-4,21
COC(=O)c1cc(C(=O)c2c(C)cc3ccccn23)cc([N+](=O)[O-])c1,0,-8,1,-2,23
O=C(C(=O)N(Cc1ccccc1)Cc1ccccc1)c1c(-c2ccccc2)[nH]c2ccccc12,1,-2,100*,-2,1
Cc1cccc(C(O)c2ncc(-c3ccccc3F)[nH]2)c1C (stereo unspecified),2,x,96*,1,3
SMILES,ERAP1 inh,Rtt109 Vps75,miR122 inh,S100A4 inh HTS,MLL AF4-AF9 inh
Cn1c(=O)c2sccc2n2c(CCCC(=O)N3CCN(c4ccccn4)CC3)nnc12,0,-12,1,111*,2
C[C@@H]1CCCCO[C@H](CN(C)S(=O)(=O)c2cn(C)cn2)[C@@H](C)CN([C@H](C)CO)C(=O)c2cc(NS(=O)(=O)c3ccccc3)ccc2O1,0,x,1[16.7 µM],21,0
C[C@@H]1CCCCO[C@H](CN(C)Cc2ccncc2)[C@@H](C)CN([C@@H](C)CO)C(=O)c2cc(NC(=O)c3ccccc3)ccc2O1,-3,x,-1[16.7 µM],6,-18
COc1cc(NC(C)CCCNC(C)C)c2ncccc2c1OC (stereo unspecified),2,-4,3,21,3
CNC[C@@H]1OCCCC[C@@H](C)Oc2ccc(NS(=O)(=O)c3cccs3)cc2C(=O)N([C@H](C)CO)C[C@H]1C,3,x,42[16.7 µM],101*,-29
N#CCCN(CCC#N)C(=O)C1c2ccccc2Oc2ccccc21,6,4,x,131*,-2
CCOC(=O)C(=Cc1cc(=O)c(OC)co1)C(=O)OCC,0,78*,x,-3,-1
C[C@H]1CN([C@@H](C)CO)C(=O)c2cc(NC(=O)CCC(F)(F)F)ccc2O[C@@H]1CN(C)S(=O)(=O)c1cn(C)cn1,-1,x,11[16.7 µM],98*,-6
CNC[C@@H]1OCCCC[C@H](C)Oc2ccc(NS(=O)(=O)c3cccs3)cc2C(=O)N([C@@H](C)CO)C[C@@H]1C,1,x,8[16.7 µM],-2,-6
O=C(COc1ccc2ccc(=O)oc2c1)Nc1ccc(N2CCCCC2)cc1,-3,-11,2,7,47*
C[C@H]1CN([C@@H](C)CO)C(=O)c2cc(C#CC3CCCCC3)cnc2O[C@H]1CN(C)CC1CC1,2,x,-6[16.7 µM],-6,10
CSc1nc2ccc(S(=O)(=O)NC3CCCCC3)cc2s1,x,5,175*,x,x
Cc1cccc(C=NNc2cc(C)c3cccc(C)c3n2)n1,0,x,x,3,25*
C[C@@H]1CN([C@@H](C)CO)C(=O)c2cc(-c3ccccc3F)cnc2O[C@@H]1CN(C)C(=O)NC1CCCC1,2,x,-9[16.7 µM],-14,-2
CCCNC(=O)N1[C@H](CO)[C@H](c2ccc(C3=CCCCC3)cc2)[C@@H]1CNC(C)C,0,x,x,-10,6
COc1ccc(-c2ccc3c(c2)O[C@H](CN(C)CC2CCOCC2)[C@H](C)CN([C@H](C)CO)S3(=O)=O)cc1,0,x,10[16.7 µM],-3,4
COc1ccc(Cl)cc1/C=C/c1ccc2cccc(O)c2n1,5,2,x,-9,-5
C[C@H]1CN([C@@H](C)CO)C(=O)Cc2cc(NC(=O)C3CC3)ccc2O[C@@H]1CN(C)Cc1ccccc1,0,x,-3[16.7 µM],-11,-1
O=C(NCCN1CCCCC1)Nc1ccc([N+](=O)[O-])cc1,4,51*,-8,-12,1
Cc1ccccc1S(=O)(=O)N1CCCCN2[C@H](CO)[C@H](c3ccc(-c4cncnc4)cc3)[C@@H]2C1,1,x,2[16.7 µM],0,-4

# Compound activity from PubChem BioAssay.
